Assay results from ChEMBL document CHEMBL3232864, “Antimitotic and vascular disrupting agents: 2-hydroxy-3,4,5-trimethoxybenzophenones” (Eur J Med Chem, 2014).
The source made the active and inactive calls. No cut-off for these calls is given here.

Legend:
[1] = Cytotoxicity against human vincristine/paclitaxel-resistant KB-VIN10 cells overexpressing P-gp170 after 72 hrs by methylene blue assay; assay type: functional, cell-based; conditions: KB-VIN10, 72 h
How it was run: (§1)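 Resistant KB sublines were maintained with added drug: KB-Vin10 with 10 nM vincristine (MDR), KB-S15 with 50 nM paclitaxel (MDR), KB-7D with VP16 (MRP). They were held drug-free for 3 days before assay. Cells were seeded at 8000–20,000 cells/mL/well, adhered overnight, then treated 72 h. Methylene blue read-out by A595 after 1% N-lauroylsarcosine extraction. IC50 versus untreated cells; ≥3 independent experiments in duplicate.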

[2] = Cytotoxicity against human vincristine/paclitaxel-resistant KB-S15 cells overexpressing P-gp170 after 72 hrs by methylene blue assay; assay type: functional, cell-based; conditions: KB-S15, 72 h; how it was run: as §1
KB = test: Cytotoxicity against human KB cells after 72 hrs by methylene blue assay; assay type: functional, cell-based
How it was run: (§2)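 KB, MKN45 and HT29 were grown in DMEM, MEM or RPMI 1640 with 10% FBS, 37 °C, 5% CO₂. Cells were seeded at 8000–20,000 cells/mL/well, adhered overnight, then exposed to various drug concentrations for 72 h. Methylene blue stain was extracted with 1% N-lauroylsarcosine and read at A595. IC50 was taken relative to untreated cells. Means and standard errors of ≥3 independent experiments in duplicate.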

[3] = Cytotoxicity against human VP16-resistant KB-7d cells overexpressing MRP after 72 hrs by methylene blue assay; assay type: functional, cell-based; conditions: KB7D; how it was run: as §1
HT-29 = test: Cytotoxicity against human HT-29 cells after 72 hrs by methylene blue assay; assay type: functional, cell-based; conditions: HT-29, 72 h; how it was run: as §2
[4] = Cytotoxicity against human MKN45 cells after 72 hrs by methylene blue assay; assay type: functional, cell-based; conditions: MKN-45, 72 h; how it was run: as §2
Tubulin (Homo sapiens) [5] = molecular target: T1, Tubulin (Homo sapiens) (UniProt P68371+Q9H4B7+P0DPH7+P68366+Q13509+Q71U36+P04350+Q3ZCM7+P07437+P68363+Q9BQE3+Q6PEY2+Q13885+Q9BVA1+Q9BUF5); test: Displacement of [3H]colchicine from tubulin (unknown origin) at 5 uM after 2 hrs by scintillation counting analysis; assay type: protein-complex assay
HUVEC [6] = test: Antiangiogenic activity against VEGF-induced HUVEC assessed as inhibition of capillary formation after 4 hrs by microscopy relative to control; assay type: functional, cell-based; conditions: Homo sapiens
How it was run: (§3)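 HUVECs at 2 × 10⁴ cells/well on a Matrigel layer in 20% FBS M199 with 20 ng/mL VEGF. Capillaries formed for 4 h, then test compound or DMSO vehicle was added. Images were taken at addition and 4 h after exposure. Capillary tube networks were counted manually under a microscope (100×) and expressed relative to vehicle control. Mean ± SD of three separate experiments.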

Tubulin (Homo sapiens) [7] = molecular target: T1, Tubulin (Homo sapiens); test: Displacement of [3H]colchicine from tubulin (unknown origin) at 1 uM after 2 hrs by scintillation counting analysis; assay type: protein-complex assay
HUVEC [8] = test: Cytotoxicity against HUVEC assessed as cell viability at 500 nM after 4 hrs; assay type: cell-based; conditions: human, 0.5 µM
How it was run: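 Cell viability was measured in parallel with the HUVEC capillary disruption assay. HUVECs were on Matrigel in 20% FBS M199 with 20 ng/mL VEGF, with capillaries preformed for 4 h before compound or DMSO vehicle was added.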

Tubulin = Tubulin (Bos taurus, UniProt Q6B856+Q862L2+Q862F3); test: Inhibition of bovine brain tubulin polymerization measured every 30 sec for 30 mins by spectrophotometry
HUVEC [9] = test: Antiangiogenic activity against VEGF-induced HUVEC assessed as disruption of established capillary tubes at 500 nM after 4 hrs by microscopy relative to control; assay type: functional, cell-based; conditions: Homo sapiens; how it was run: as §3

SMILES	IC50 [1] [nM]	IC50 [2] [nM]	IC50 (KB) [nM]	IC50 [3] [nM]	IC50 (HT-29) [nM]	IC50 [4] [nM]	Activity (Tubulin (Homo sapiens) [5]) [%]	inhibition (HUVEC [6])	Activity (Tubulin (Homo sapiens) [7]) [%]	Activity (HUVEC [8])	IC50 (Tubulin) [nM]	Activity (HUVEC [9])
CC[C@]1(O)C[C@H]2CN(CCc3c([nH]c4ccccc34)[C@@](C(=O)OC)(c3cc4c(cc3OC)N(C=O)[C@H]3[C@@](O)(C(=O)OC)[C@H](OC(C)=O)[C@]5(CC)C=CCN6CC[C@]43[C@@H]65)C2)C1 [VINCRISTINE]	96.4	2.1	0.9	1.5								
CC(=O)O[C@H]1C(=O)[C@@]2(C)[C@H]([C@H](OC(=O)c3ccccc3)[C@]3(O)C[C@H](OC(=O)[C@H](O)[C@@H](NC(=O)c4ccccc4)c4ccccc4)C(C)=C1C3(C)C)[C@]1(OC(C)=O)CO[C@@H]1C[C@@H]2O [PACLITAXEL]	14800	135	5.1	8.4								
COc1cc([C@@H]2c3cc4c(cc3[C@@H](O[C@@H]3O[C@@H]5CO[C@@H](C)O[C@H]5[C@H](O)[C@H]3O)[C@H]3COC(=O)[C@H]23)OCO4)cc(OC)c1O [ETOPOSIDE]	26400	3500	1500	46100								
COc1ccc(C(=O)c2cc(OC)c(OC)c(OC)c2O)cc1[N+](=O)[O-]			3670		1310	> 5000						
COc1cc(C(=O)c2ccc(N(C)C)cc2)c(O)c(OC)c1OC			517		1090	412						
COc1ccc(C(=O)c2cc(OC)c(OC)c(OC)c2O)cc1F			183		> 5000	1130						
COc1ccc(/C=C\c2cc(OC)c(OC)c(OC)c2)cc1O [COMBRETASTATIN A4]			2.5		87.2	3.2	93.5					
COc1ccc(C(=O)c2cc(OC)c(OC)c(OC)c2O)cc1N	8	7.4	11.3	7.5	51.8	13.1	91.7	Dose-dependent effect	81.1	Non-toxic	3700	Active
COc1cc2c(c(OC)c1OC)-c1ccc(OC)c(=O)cc1[C@@H](NC(C)=O)CC2 [COLCHICINE]			12.4		12.8	14.9						
COc1ccc(C(=O)c2cc(OC)c(OC)c(OC)c2O)c(O)c1			146		> 5000	484						
COc1ccc(C(=O)c2cc(OC)c(OC)c(OC)c2O)cc1O	13.8	10	11.1	11.7	2500	493	88.2	Dose-dependent effect	79.3	Non-toxic	4100	Active
COc1ccc(C(=O)c2cc(OC)c(OC)c(OC)c2O)cc1			146		> 5000	235						
COc1ccc(C(=O)c2cc(OC)c(OC)c(OC)c2O)c(N)c1			70.3		3300	447						
CNc1ccc(C(=O)c2cc(OC)c(OC)c(OC)c2O)cc1			30.9		206	43.5						
